Test results taken from paper PMC9260854 (Biochemistry, 2022).
Positions count from the first letter of the chain named. Like-named read-outs stand apart in the source and are kept apart here.

How the values were obtained:
[1] = target: T1, SULT2B1a (Homo sapiens, UniProt O00204); assay: Initial-rate 1-HP sulfonation inhibition; format: biochemical
T1 sequence (O00204 1-350 isoform O00204-2): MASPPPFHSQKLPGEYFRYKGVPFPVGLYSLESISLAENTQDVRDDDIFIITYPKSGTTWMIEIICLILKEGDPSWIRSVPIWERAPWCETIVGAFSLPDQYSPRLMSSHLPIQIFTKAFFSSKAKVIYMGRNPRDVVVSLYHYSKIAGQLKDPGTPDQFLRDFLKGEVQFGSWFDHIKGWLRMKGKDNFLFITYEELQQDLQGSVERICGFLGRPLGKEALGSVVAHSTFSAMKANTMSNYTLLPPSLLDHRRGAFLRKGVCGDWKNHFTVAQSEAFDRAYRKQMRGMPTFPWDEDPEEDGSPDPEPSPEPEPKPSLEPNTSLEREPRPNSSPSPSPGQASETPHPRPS

[2] = target: T2, SULT2A1 (Homo sapiens, UniProt Q06520); assay: Initial-rate 1-HP sulfonation inhibition; format: biochemical
T2 sequence (Q06520 1-285): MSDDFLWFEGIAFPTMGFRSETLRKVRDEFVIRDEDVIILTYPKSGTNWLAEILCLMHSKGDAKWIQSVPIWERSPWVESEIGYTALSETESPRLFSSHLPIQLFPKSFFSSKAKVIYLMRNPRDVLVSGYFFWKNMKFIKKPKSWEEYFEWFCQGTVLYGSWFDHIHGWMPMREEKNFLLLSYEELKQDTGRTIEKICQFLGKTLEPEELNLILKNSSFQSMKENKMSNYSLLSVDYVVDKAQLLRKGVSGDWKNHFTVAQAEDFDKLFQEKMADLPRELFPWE

[3] = target: T3, SULT2B1b S347D spin-labeled at residue 21 (Homo sapiens, UniProt O00204, C225S/C278S/C81S/S21C/S347D); assay: Initial-rate parameters, spin-labeled mutant 21; format: biochemical
T3 sequence (O00204 1-365 S21C/C81S/C225S/C278S/S347D): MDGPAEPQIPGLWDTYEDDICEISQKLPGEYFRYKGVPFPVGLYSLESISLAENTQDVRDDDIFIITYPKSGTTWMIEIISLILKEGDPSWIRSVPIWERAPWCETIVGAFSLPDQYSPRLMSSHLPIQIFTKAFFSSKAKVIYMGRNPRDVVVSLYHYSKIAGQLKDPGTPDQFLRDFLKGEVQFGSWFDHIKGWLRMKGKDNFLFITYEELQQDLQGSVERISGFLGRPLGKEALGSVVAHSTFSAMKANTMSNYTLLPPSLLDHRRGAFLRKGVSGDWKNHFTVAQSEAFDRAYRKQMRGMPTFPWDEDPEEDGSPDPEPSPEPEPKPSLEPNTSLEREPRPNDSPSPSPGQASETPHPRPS

[4] = target: T4, SULT2B1b S347D spin-labeled at residue 171 (Homo sapiens, UniProt O00204, C225S/C278S/C81S/S347D/T171C); assay: Initial-rate parameters, spin-labeled mutant 171; format: biochemical
T4 sequence (O00204 1-365 C81S/T171C/C225S/C278S/S347D): T3 sequence (O00204 1-365 S21C/C81S/C225S/C278S/S347D) with C21S, T171C

[5] = target: T5, SULT2B1b S347D (Homo sapiens, UniProt O00204, S347D); assay: Equilibrium binding via intrinsic fluorescence; conditions: for Kd: Kd Quc
T5 sequence (O00204 1-365 S347D): T3 sequence (O00204 1-365 S21C/C81S/C225S/C278S/S347D) with C21S, S81C, S225C, S278C
In short: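 Intrinsic fluorescence titrations of purified His/GST/MBP-tag-cleaved enzyme, excitation 290 nm, in KPO4 (50 mM), pH 7.5, 25 ± 2 °C. […] Triplicate averaged data were fit to a single-site-per-monomer model.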

[6] = target: T6, SULT2B1b, S347D, W13A (Homo sapiens, UniProt O00204, S347D/W13A); assay: Initial-rate parameters, direct-contact mutant W13A
T6 sequence (O00204 1-365 W13A/S347D): T3 sequence (O00204 1-365 S21C/C81S/C225S/C278S/S347D) with W13A, C21S, S81C, S225C, S278C

[7] = target: T5, SULT2B1b S347D; assay: Initial-rate 1-HP sulfonation

O=c1c(O)c(-c2ccc(O)c(O)c2)oc2cc(O)cc(O)c12 [quercetin]
inhibition by quercetin ([1]; concentrations as high as 10 μM): does not detectably inhibit | inhibition by quercetin ([1]; up to 100 μM quercetin): No inhibition was detected | inhibition by quercetin [2]: not inhibited | inhibition by quercetin ([2]; up to 100 μM quercetin): No inhibition was detected | Ki [3]: 330 nM | Ki [4]: 350 nM | Kd ([5]; enzyme form E (no PAP)): 5300 nM | Kd ([5]; enzyme form E•PAP (PAP 30 μM)): 350 nM | increase of quercetin affinity ([5]; saturation with PAPS): 15 fold | Ki [6]: 7500 nM | quercetin affinity, SULT2B1b relative to SULT1A1 ([7]; affinity less for SULT2B1b than SULT1A1): ~ 68 fold | slowing of turnover at saturating quercetin ([7]; at saturation): ~ 13 fold | α (fraction of enzyme turnover at saturating inhibitor), quercetin ([7]; saturating PAPS and 1-HP, tag-cleaved enzyme): 0.08 ± 0.01 | turnover at saturating quercetin ([7]; saturating quercetin): 0.20 ± 0.02 s⁻¹
